Consider 22 compounds from ChEMBL document CHEMBL1128595, “Synthesis and biological activity of 7-alkylidenecephems” (J Med Chem, 1995).

Series [1] deals with T1, Beta-lactamase TEM (Escherichia coli, UniProt P62593). The experiment in a line: (§1) The concentration of compound to inhibit beta-lactamase was measured on Escherichia coli WC3310. It counts as functional. In outline:
(§2)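 TEM-2 β-lactamase partially purified from E. coli W3310 (freeze-thaw lysis, DNase, Sephadex G-75 gel filtration). Enzyme preincubated with varied inhibitor in 50 mM phosphate buffer pH 7.2 at 25 °C for 10 min. Aliquot then diluted into nitrocefin (the more concentrated standard solution), and hydrolysis rate read at 482 nm.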

Series [2] concerns the target T2, Beta-lactamase (Enterobacter cloacae, UniProt P05364). As to the kind of experiment: The concentration of compound to inhibit beta-lactamase was measured on Enterobacter cloacae P99. The class given is functional.
For series [3], the target named is T2, Beta-lactamase. The experiment in a line: The concentration of compound to inhibit beta-lactamase was measured on Enterobacter cloacae SC 12368. It counts as functional.
Series [4] concerns the target T2, Beta-lactamase. The experiment in a line: The concentration of compound to inhibit Beta-lactamase was measured on Enterobacter cloacae SC 12368. It counts as functional.
Series [5] has as its target T1, Beta-lactamase TEM. As to the kind of experiment: (§3) The concentration of compound to inhibit Beta-lactamase was measured on Escherichia coli WC3310. The class given is functional. The gist of the method:
as §2

Series [6] concerns the target T2, Beta-lactamase. The experiment in a line: The concentration of compound to inhibit Beta-lactamase was measured on Enterobacter cloacae P99. It counts as functional.
The nature of series [7]: The pseudo second order rate constant of inhibition (k3'') was measured by using Kitz and Wilson method. It counts as ADME. In outline: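 Kitz–Wilson analysis with E. cloacae P99 β-lactamase in 50 mM phosphate pH 7.2 at 25 °C. Enzyme incubated with five inhibitor concentrations (assay 2.8 × 10⁻⁸ to 1.4 × 10⁻⁷ M; enzyme 2.56 nM final). Aliquots taken at 30 s intervals over 5 min, diluted into nitrocefin (0.19 mM), absorbance at 482 nm read for 10 s. Reciprocal rate constants plotted against reciprocal inhibitor concentration.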

The target in series [8] is T1, Beta-lactamase TEM. The series is described as §1. It counts as functional. The gist of the method: (§4)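 TEM-2 β-lactamase partially purified from E. coli W3310 (freeze-thaw lysis, DNase, Sephadex G-75 gel filtration). Enzyme preincubated with varied inhibitor in 50 mM phosphate buffer pH 7.2 at 25 °C for 10 min.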
The source holds these as a separate data set.

Series [9] concerns the target T1, Beta-lactamase TEM. Described as §3. The class given is functional. In outline: as §4
This is another data set of the same source.

T1 sequence (P62593 whole entry): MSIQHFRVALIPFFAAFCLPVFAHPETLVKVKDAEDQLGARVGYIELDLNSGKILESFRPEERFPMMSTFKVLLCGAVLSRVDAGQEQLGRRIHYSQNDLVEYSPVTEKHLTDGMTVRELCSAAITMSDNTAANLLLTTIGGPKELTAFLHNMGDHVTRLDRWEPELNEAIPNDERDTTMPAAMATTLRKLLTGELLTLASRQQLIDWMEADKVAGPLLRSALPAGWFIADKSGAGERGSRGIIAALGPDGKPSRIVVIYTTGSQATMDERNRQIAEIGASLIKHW
T2 sequence (P05364 whole entry): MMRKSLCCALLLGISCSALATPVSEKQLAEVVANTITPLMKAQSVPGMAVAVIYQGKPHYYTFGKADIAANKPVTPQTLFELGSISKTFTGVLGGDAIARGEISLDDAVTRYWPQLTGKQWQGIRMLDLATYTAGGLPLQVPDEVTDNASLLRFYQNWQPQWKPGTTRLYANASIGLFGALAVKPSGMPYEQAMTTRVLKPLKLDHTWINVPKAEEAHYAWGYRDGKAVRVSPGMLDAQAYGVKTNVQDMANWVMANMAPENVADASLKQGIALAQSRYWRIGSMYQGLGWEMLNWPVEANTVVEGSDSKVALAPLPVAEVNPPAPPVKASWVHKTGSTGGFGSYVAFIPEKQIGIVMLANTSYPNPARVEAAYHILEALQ

Usually IC50 stands for the concentration that gives 50% inhibition. For the compound `CC(=O)OCC1=C(C(=O)O)N2C(=O)/C(=C/C(C)(C)C)[C@H]2S(=O)(=O)C1`, the IC50 against Beta-lactamase TEM [1], at Beta-lactamase [2] and against Beta-lactamase [3] was over 20 µM each time.

For `CC(=O)OCC1=C(C(=O)O)N2C(=O)/C(=C/c3ccccn3)[C@H]2SC1`, the IC50 was over 20 µM at Beta-lactamase [4], over 2 µM against Beta-lactamase TEM [5] and over 20 µM at Beta-lactamase [6].

Regarding `CC(=O)OCC1=C(C(=O)O)N2C(=O)/C(=C/c3ccccc3)[C@H]2SC1`, the IC50 on Beta-lactamase [4], against Beta-lactamase TEM [5] and against Beta-lactamase [6] was over 20 µM in each case.

With `CC(=O)OCC1=C(C(=O)[O-])N2C(=O)/C(=C/c3ccccn3)[C@H]2S(=O)(=O)C1.[Na+]`, in series [7], the k3' was 5.3e+06 L (M min)-1. Moreover, the IC50 on Beta-lactamase TEM [8] came to 0.8 µM; on Beta-lactamase [2], 0.025 µM; against Beta-lactamase [3], 0.025 µM.

In the case of `CC(=O)OCC1=C(C(=O)O)N2C(=O)/C(=C/c3ccccc3)[C@H]2S(=O)(=O)C1`, the IC50 against Beta-lactamase TEM [8] is over 20 µM; against Beta-lactamase [2] it was 6.25 µM; against Beta-lactamase [3] it was 6.8 µM.

On to `CC(=O)OCC1=C(C(=O)O)N2C(=O)/C(=C/C(=O)OC(C)(C)C)[C@H]2S(=O)(=O)C1`, for which the IC50 against Beta-lactamase TEM [8] came out at 0.005 µM; against Beta-lactamase [2], 7.8 µM; at Beta-lactamase [3], 5.9 µM.

On to `CC(=O)OCC1=C(C(=O)O)N2C(=O)/C(=C/C(=O)OC(C)(C)C)[C@H]2SC1`, for which the IC50 at Beta-lactamase [4] is over 20 µM; against Beta-lactamase TEM [5] it was over 20 µM; against Beta-lactamase [6], 2.5 µM.

For `CC(=O)OCC1=C(C(=O)O)N2C(=O)/C(=C\Br)[C@H]2S(=O)(=O)C1`, the IC50 against Beta-lactamase TEM [1], on Beta-lactamase [2] and at Beta-lactamase [3] was over 20 µM throughout.

Turning to `CC(=O)OCC1=C(C(=O)O)N2C(=O)/C(=C/CO)[C@H]2S(=O)(=O)C1`, the IC50 against Beta-lactamase TEM [1], against Beta-lactamase [2] and against Beta-lactamase [3] was over 20 µM each time.

Turning to `CC(=O)OCC1=C(C(=O)[O-])N2C(=O)C(=C=CC(C)(C)C)[C@H]2S(=O)(=O)C1.[Na+]`, the IC50 on Beta-lactamase [4] was 0.26 µM; at Beta-lactamase TEM [5], over 20 µM; against Beta-lactamase [6] it was 0.13 µM. Moreover, the k3' in [7] is 1.7e+06 L (M min)-1.

Consider `CC(=O)OCC1=C(C(=O)O)N2C(=O)C(=C(Br)Br)[C@H]2SC1`, for which the IC50 on Beta-lactamase [4], against Beta-lactamase TEM [5] and against Beta-lactamase [6] was over 20 µM in each case.

For `CC(=O)OCC1=C(C(=O)O)N2C(=O)C(=C(Br)Br)[C@H]2S(=O)(=O)C1`, the IC50 at Beta-lactamase TEM [8], at Beta-lactamase [2] and against Beta-lactamase [3] was over 20 µM each time.

As to `CC(=O)OCC1=C(C(=O)O)N2C(=O)C(=C(Cl)Cl)[C@H]2S(=O)(=O)C1`, the IC50 is 8.3 µM at Beta-lactamase TEM [8], over 20 µM against Beta-lactamase [2] and over 20 µM against Beta-lactamase [3].

As to `CC(=O)OCC1=C(C(=O)O)N2C(=O)C(=C(Cl)Cl)[C@H]2SC1`, the IC50 against Beta-lactamase [4], against Beta-lactamase TEM [5] and against Beta-lactamase [6] was over 20 µM in each case.

Consider `CC(=O)OCC1=C(C(=O)O)N2C(=O)/C(=C/C=O)[C@H]2SC1`, for which the IC50 against Beta-lactamase [4] is 16.5 µM; at Beta-lactamase TEM [5], over 20 µM; against Beta-lactamase [6], 8.2 µM.

Take `CC(=O)OCC1=C(C(=O)O)N2C(=O)/C(=C/C(C)(C)C)[C@H]2SC1`: the IC50 against Beta-lactamase TEM [1], at Beta-lactamase [2] and on Beta-lactamase [3] was over 20 µM throughout.

`CON(C)C(=O)/C=C1/C(=O)N2C(C(=O)O)=C(COC(C)=O)CS[C@H]12`: the IC50 at Beta-lactamase TEM [8], at Beta-lactamase [2] and against Beta-lactamase [3] was over 20 µM in each case.

Take `CC(=O)OCC1=C(C(=O)O)N2C(=O)/C(=C\Br)[C@H]2SC1`: the IC50 on Beta-lactamase [4], at Beta-lactamase [6] and on Beta-lactamase TEM [9] was over 20 µM throughout.

As to `CC(=O)OCC1=C(C(=O)O)N2C(=O)/C(=C\c3ccccc3)[C@H]2S(=O)(=O)C1`, the IC50 on Beta-lactamase TEM [8], against Beta-lactamase [2] and against Beta-lactamase [3] was over 20 µM in each case.

`CC(=O)/C=C1/C(=O)N2C(C(=O)O)=C(COC(C)=O)CS[C@H]12`: the IC50 against Beta-lactamase [4], against Beta-lactamase TEM [5] and at Beta-lactamase [6] was over 20 µM throughout.

On to `O=C([O-])[C@H]1/C(=C/CO)O[C@@H]2CC(=O)N21.[Na+]` [CLAVULANIC ACID (SODIUM)], for which the “k3'” value in [7] is 799 L (M min)-1.

`C[C@]1(Cn2ccnn2)[C@H](C(=O)[O-])N2C(=O)C[C@H]2S1(=O)=O.[Na+]` [TAZOBACTAM SODIUM]: the k3' in [7] is 74000 L (M min)-1.
